Assay outcomes from PubChem BioAssay.
Pf Dd2 growth – P. falciparum Dd2 growth inhibitors, primary screen, SYBR Green fluorescence, single dose replicates | 72 h; active compounds read low | activity change, % at 10 µM | 2.3% of 94,000 active; in the data active = activity change below about -80%; inconclusive = no clear call, values can overlap the other calls
T cruzi growth-1 – T. cruzi intracellular proliferation inhibitors, primary screen, cell-based, beta-gal Tulahuen parasites, NIH3T3 host, luminescence. AID 624255, 2012. inhibition, % at 8.34 µM. T. cruzi beta-gal in NIH3T3, GalScreen luminescence, 90 h. 5.9% of 77,000 active;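 active = mean inhibition above about 93%, with at least 55% of replicates each passing it, limit read from the data, passing the limit was not always enough; inconclusive = only one of those two conditions holds; inactive = neither condition holds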
IDH1 mut inh – inhibitors of IDH1 R132H reductase, primary screen, biochemical, plate reader, single point | Isocitrate dehydrogenase [NADP] cytoplasmic (Homo sapiens), O75874 | diaphorase/resazurin fluorescence, 60 min | inhibition, % at 10 µM | 0.18% of 70,000 active | AID 624101, 2012; in the data active = inhibition above about 34%; inconclusive = no clear call, values can overlap the other calls; inactive = below about 11%;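 also: 0% = DMSO and 100% = no enzyme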
Target sequence (O75874 whole entry R132H): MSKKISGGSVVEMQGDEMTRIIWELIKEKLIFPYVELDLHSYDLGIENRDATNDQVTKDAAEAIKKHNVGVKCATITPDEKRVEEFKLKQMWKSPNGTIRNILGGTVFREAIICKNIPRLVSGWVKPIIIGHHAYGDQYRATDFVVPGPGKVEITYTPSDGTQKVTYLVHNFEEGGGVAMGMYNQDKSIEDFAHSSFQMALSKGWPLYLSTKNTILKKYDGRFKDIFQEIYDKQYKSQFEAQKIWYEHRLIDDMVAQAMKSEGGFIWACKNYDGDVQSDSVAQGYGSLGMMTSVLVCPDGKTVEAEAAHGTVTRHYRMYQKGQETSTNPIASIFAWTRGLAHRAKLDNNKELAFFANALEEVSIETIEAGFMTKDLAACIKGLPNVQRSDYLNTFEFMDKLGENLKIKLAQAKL
KDM4C inh – inhibitors of GASC-1 (KDM4C) histone demethylase, primary screen, biochemical, single concentration HTS; GST-KDM4C 2-372, H3K9me3 peptide, LANCE TR-FRET; inhibition, % at 12.5 µM; 0.15% of 96,000 active; Lysine-specific demethylase 4C (Homo sapiens), Q9H3R0;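 active = mean replicate inhibition above about 25%, with at least 55% of replicates also reaching it, limit read from the data, passing the limit was not always enough; inconclusive = only one of those two conditions met; inactive = neither condition met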
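reagent = H3K9me3 peptide substrate, Fe(II), 2-oxoglutarate | system = GST-tagged GASC-1 (JMJD2C) catalytic fragment, aa 2-372 | amount = enzyme final amount 10 nM | read-out = Fall in 671/618 emission ratio as inhibition | medium = HEPES buffer, pH 7.5, plus ascorbate | schedule = 30 min reaction, 60 min detection, RT | measured by = LANCE TR-FRET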
T cruzi growth-2 – T. cruzi intracellular proliferation inhibitors, confirmation, cell-based, NIH3T3 host, beta-gal parasite, luminescence, cherry-pick; shares compounds with T cruzi growth-1; T. cruzi beta-gal in NIH3T3, GalScreen luminescence, 90 h; inhibition, % at 8.35 µM; 72% of 5,600 active; AID 651739, 2012;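 active = mean replicate inhibition above about 95% and at least 55% of replicates individually reaching it, limit read from the data; inconclusive = only one of the two criteria is met; inactive = neither criterion is met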
T cruzi growth-3 – inhibitors of intracellular T. cruzi replication, confirmation, NIH3T3 host cells, beta-gal parasites, cherry-pick, set 2; AID 651740, 2012; 21% of 5,600 active; shares compounds with T cruzi growth-1; inhibition, % at 2.09 µM; T. cruzi beta-gal in NIH3T3, GalScreen luminescence, 90 h;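 active = mean inhibition above about 95%, with at least 55% of replicates also reaching it, limit read from the data; inconclusive = meets just one of the two conditions; inactive = meets neither condition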;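 also: plate controls were neutral control median for no effect and positive control median for full effect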
NIH3T3 tox – cytotoxicity in mouse NIH/3T3 fibroblasts, confirmation, cytotoxicity control for T. cruzi proliferation inhibitor project, cell-based, cherry-pick, single point; shares compounds with T cruzi growth-1; NIH/3T3 viability, CellTiter-Glo ATP luminescence, 90 h; cytotoxicity (signal decrease), % at 8.35 µM; 14% of 5,600 active; AID 651742, 2012;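 active = mean signal decrease across replicates above about 35% based on untreated-well scatter, with enough replicates individually passing, limit read from the data; inconclusive = no rule stated though some were filed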;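 also: 0% = median of neutral control wells and 100% = median of positive control wells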
NIH3T3 tox 2 – NIH/3T3 fibroblast cytotoxicity, confirmation, cytotoxicity control, cell-based, cherry-pick, single point, set 2; inhibition, % at 24.9 µM; 56% of 5,600 active; shares compounds with T cruzi growth-1; AID 651744, 2012; NIH/3T3 viability, CellTiter-Glo ATP luminescence, 90 h;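 active = mean loss of cell viability signal at or above a set limit, and enough replicates individually reaching it; inconclusive = meets only the mean limit or only the replicate share; inactive = meets neither condition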;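 also: 0% = median of neutral control wells and 100% = median of positive control wells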
* hit, by the source's call; u = inconclusive; x = no result given. Sampled rows, rich in hits. Any-hit rate of the full collection: about 5.8%.

SMILES	Pf Dd2 growth	T cruzi growth-1	IDH1 mut inh	KDM4C inh	T cruzi growth-2	T cruzi growth-3	NIH3T3 tox	NIH3T3 tox 2
CN(C)CC(=O)N1[C@@H]2c3ccc(-c4ccc(F)cc4)c(=O)n3C[C@@H]2[C@@H](CO)[C@@H]1C(=O)NC1CCCC1	-11	101*	x	-1	32	4	-6	-2
C[C@H]1CCCCO[C@H](CN(C)C(=O)Nc2cccc3ccccc23)[C@@H](C)CN([C@@H](C)CO)C(=O)c2cc(NS(=O)(=O)c3cccs3)ccc2O1	-75	102*	x	0	93	66	-10	-3
OC[C@@H]1[C@H]2c3ccccc3NC[C@H]2N1Cc1ccccc1Cl	-5	-28	x	5	x	x	x	x
C[C@@H]1CN([C@@H](C)CO)S(=O)(=O)c2ccc(/C=C/c3ccccc3)cc2O[C@@H]1CN(C)Cc1cncnc1	-3	108*	-4	-3	u	89	58*	70*
CC(C)CC#Cc1ccc2c(c1)O[C@H](CN(C)Cc1cccnc1)[C@H](C)CN([C@H](C)CO)S2(=O)=O	x	106*	16	-2	104*	82	32	103*
COc1ccc(S(=O)(=O)N(C)C[C@@H]2Oc3cc(C#CC4CC4)ccc3S(=O)(=O)N([C@H](C)CO)C[C@H]2C)cc1	-71	106*	x	0	103*	67	37*	47*
CCC(=O)N1C[C@@H]2[C@H](c3ccccc31)[C@@H](CO)N2C(=O)CC	-76	102*	x	-4	7	3	-11	-13
C[C@H]1CN([C@@H](C)CO)S(=O)(=O)c2ccc(Br)cc2O[C@@H]1CN(C)Cc1cccc(F)c1	-30	u	x	3	99*	65	32	103*
C[C@H]1CN([C@@H](C)CO)S(=O)(=O)c2ccc(-c3ccccc3)cc2O[C@H]1CN(C)S(=O)(=O)c1ccccc1F	-44	119*	0	-1	103*	103*	33	46*
C[C@@H](NC(=O)C[C@@H]1CC[C@H]2[C@@H](COC[C@H](O)CN2C(=O)Nc2cc(Cl)cc(Cl)c2)O1)c1ccccc1	-2	100*	x	1	104*	91	30	52*
C[C@@H]1CN([C@H](C)CO)S(=O)(=O)c2ccc(C#CC(C)(C)O)cc2O[C@H]1CN(C)Cc1ccccc1	-23	75	x	x	x	x	x	x
C[C@H](CO)N1C[C@H](C)[C@H](CN(C)S(=O)(=O)c2ccc(F)cc2)Oc2ccc(NC(=O)Cc3cn(C)c4ccccc34)cc2C1=O	-58	76	0	1	x	x	x	x
O=C(Nc1ccc(F)cc1)N1CCCCN2[C@@H](CO)[C@H](c3ccc(C#Cc4ccccc4)cc3)[C@@H]2C1	u	123*	x	-1	99*	111*	117*	105*
Cc1ccc(-c2ccc([C@H]3[C@@H](CO)N4CCCCN(S(=O)(=O)c5cccc(C)c5)C[C@@H]34)cc2)cc1	-46	85	x	x	x	x	x	x
CNC(=O)C[C@H]1CC[C@@H]2[C@@H](COc3ccc(NC(=O)c4ccc5c(c4)OCO5)cc3C(=O)N2C)O1	0	108*	x	0	-32	-8	-14	-5
N#C[C@@H]1[C@H](c2ccc(C3=CCCC3)cc2)[C@H](CO)N1C(=O)C1CCC1	-3	103*	x	0	110*	31	-8	2
CC(C)CC#Cc1ccc2c(c1)O[C@@H](CN(C)C(=O)Nc1ccccc1)[C@@H](C)CN([C@@H](C)CO)S2(=O)=O	-59	127*	-2	0	111*	105*	-1	103*
CC(C)CC#Cc1ccc2c(c1)O[C@@H](CN(C)C(=O)c1ccncc1)[C@@H](C)CN([C@@H](C)CO)S2(=O)=O	-3	107*	0	1	u	71	3	62*
C[C@H]1CN([C@@H](C)CO)C(=O)c2cc(NC(=O)Nc3ccc4c(c3)OCO4)ccc2O[C@H]1CN(C)Cc1ccc(C(=O)Nc2ccccc2N)cc1	-3	98*	x	1	85	79	2	10
COc1ccc(S(=O)(=O)N(C)C[C@H]2OCCCC[C@H](C)Oc3ccc(NS(=O)(=O)c4cccs4)cc3C(=O)N([C@@H](C)CO)C[C@@H]2C)cc1	-71	107*	x	1	112*	33	-8	-8
CO[C@H]1CN(C)C(=O)c2cc(NS(=O)(=O)c3ccccc3)ccc2OC[C@@H](C)NC[C@@H]1C	13	x	0	-1	x	x	x	x
CCCNC(=O)N(C)C[C@H]1Oc2ncc(C#CC(C)C)cc2C(=O)N([C@@H](C)CO)C[C@H]1C	9	5	x	-2	x	x	x	x
C[C@H]1CCCCO[C@@H](CN(C)Cc2ccc3c(c2)OCO3)[C@@H](C)CN([C@@H](C)CO)C(=O)c2cc(NS(=O)(=O)c3cccs3)ccc2O1	-44	15	2	x	x	x	x	x
CN(C)C(=O)[C@@H]1[C@@H](CO)[C@@H]2Cn3c(ccc(-c4cccc(F)c4)c3=O)[C@H]1N2CCc1ccccc1	4	16	x	0	x	x	x	x
C[C@H]1CN([C@@H](C)CO)C(=O)c2cc(NC(=O)Cn3cnnn3)ccc2O[C@@H]1CN(C)Cc1ccc(C(=O)Nc2ccccc2N)cc1	16	95	x	-1	x	x	x	x
CCNC(=O)[C@@H]1[C@@H](CO)[C@@H]2Cn3c(ccc(-c4ccncc4)c3=O)[C@H]1N2CC1CC1	11	44	x	0	x	x	x	x
CS(=O)(=O)Nc1ccc2c(c1)[C@H]1C[C@H](CC(=O)NCc3ccncc3)O[C@@H](CO)[C@H]1O2	12	102*	0	-1	1	12	1	4
CC(C)CC#Cc1cnc2c(c1)C(=O)N([C@@H](C)CO)C[C@@H](C)[C@H](CN(C)CC1CCOCC1)O2	-2	42	0	2	x	x	x	x
COC(=O)C[C@@H]1CC[C@@H]2[C@H](COc3ccc(NC(=O)Nc4ccc(Cl)cc4)cc3C(=O)N2C)O1	-37	65	x	1	x	x	x	x
O=C(C[C@@H]1C[C@H]2c3cc(NC(=O)NC4CCCC4)ccc3O[C@H]2[C@H](CO)O1)NCC(F)(F)F	4	x	1	-1	x	x	x	x
